The values that follow come from ChEMBL document CHEMBL1133116, “Synthesis and evaluation of 17-aliphatic heterocycle-substituted steroidal inhibitors of 17alpha-hydroxylase/C17-20-lyase (P450 17)” (J Med Chem, 2000).

Assay [1] deals with T1, Steroid 17-alpha-hydroxylase/17,20 lyase (Homo sapiens, UniProt P05093).
T1 sequence (P05093 whole entry): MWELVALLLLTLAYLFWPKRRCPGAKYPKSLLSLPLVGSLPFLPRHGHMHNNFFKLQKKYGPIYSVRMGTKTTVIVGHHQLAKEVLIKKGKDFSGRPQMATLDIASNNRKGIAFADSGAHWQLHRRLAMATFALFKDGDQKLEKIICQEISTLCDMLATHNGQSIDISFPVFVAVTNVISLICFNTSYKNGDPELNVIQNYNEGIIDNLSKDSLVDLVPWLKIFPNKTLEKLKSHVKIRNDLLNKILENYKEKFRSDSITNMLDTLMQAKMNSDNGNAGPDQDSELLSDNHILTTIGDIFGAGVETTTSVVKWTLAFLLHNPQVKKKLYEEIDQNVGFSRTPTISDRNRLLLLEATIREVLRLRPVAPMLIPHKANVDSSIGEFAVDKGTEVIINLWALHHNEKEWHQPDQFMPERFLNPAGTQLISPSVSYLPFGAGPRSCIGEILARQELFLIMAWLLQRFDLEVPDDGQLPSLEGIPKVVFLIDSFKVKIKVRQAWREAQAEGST
The assay is described as follows: Binding affinity for Cytochrome P450 17 from human testicular microsomes. Put shortly: (§1)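 Ki was determined by the method of Lee and Wilson in the testicular microsome P450 17 assay. Inhibitor was used between its IC40 and IC70 values, with progesterone at 1.25–20 µM and 15 min incubation. All other parameters matched the regular assay. Kinetics were analysed by Lineweaver-Burk plot.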

Assay [2] addresses T2, Steroid 17-alpha-hydroxylase/17,20 lyase (Rattus norvegicus, UniProt P11715).
T2 sequence (P11715 whole entry): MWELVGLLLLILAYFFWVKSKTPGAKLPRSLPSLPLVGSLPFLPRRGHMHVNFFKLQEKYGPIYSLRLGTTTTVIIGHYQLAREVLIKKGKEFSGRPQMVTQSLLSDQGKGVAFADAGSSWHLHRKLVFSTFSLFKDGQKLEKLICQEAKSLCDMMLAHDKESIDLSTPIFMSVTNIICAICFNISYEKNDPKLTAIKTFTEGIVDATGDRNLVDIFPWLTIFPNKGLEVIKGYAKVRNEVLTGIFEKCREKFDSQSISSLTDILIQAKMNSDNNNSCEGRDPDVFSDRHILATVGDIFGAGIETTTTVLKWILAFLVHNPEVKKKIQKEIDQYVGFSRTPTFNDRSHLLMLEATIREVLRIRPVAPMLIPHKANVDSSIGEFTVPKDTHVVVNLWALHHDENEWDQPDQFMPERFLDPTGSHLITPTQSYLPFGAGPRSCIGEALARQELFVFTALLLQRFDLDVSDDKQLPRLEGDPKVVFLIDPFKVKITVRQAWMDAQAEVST
Description: Inhibition of Cytochrome P450 17 from rat testicular microsomes. In short, it runs like this: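 Rat testicular microsomes incubated with progesterone substrate at 25 µM. Products were quantified by reverse-phase HPLC with UV detection. IC50 is the inhibitor concentration giving 50% inhibition, as the mean of at least two experiments, with deviations within 5%.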

The target of assay [3] is T2, Steroid 17-alpha-hydroxylase/17,20 lyase. Description: Binding affinity for Cytochrome P450 17 from rat testicular microsomes. In short, it runs like this: as §1
Assay [4] addresses T1, Steroid 17-alpha-hydroxylase/17,20 lyase. The assay is described as follows: Tested for inhibitory activity against Cytochrome P450 17 from human testicular microsomes.
In assay [5] the target is T3, Aromatase (Homo sapiens, UniProt P11511).
T3 sequence (P11511 whole entry): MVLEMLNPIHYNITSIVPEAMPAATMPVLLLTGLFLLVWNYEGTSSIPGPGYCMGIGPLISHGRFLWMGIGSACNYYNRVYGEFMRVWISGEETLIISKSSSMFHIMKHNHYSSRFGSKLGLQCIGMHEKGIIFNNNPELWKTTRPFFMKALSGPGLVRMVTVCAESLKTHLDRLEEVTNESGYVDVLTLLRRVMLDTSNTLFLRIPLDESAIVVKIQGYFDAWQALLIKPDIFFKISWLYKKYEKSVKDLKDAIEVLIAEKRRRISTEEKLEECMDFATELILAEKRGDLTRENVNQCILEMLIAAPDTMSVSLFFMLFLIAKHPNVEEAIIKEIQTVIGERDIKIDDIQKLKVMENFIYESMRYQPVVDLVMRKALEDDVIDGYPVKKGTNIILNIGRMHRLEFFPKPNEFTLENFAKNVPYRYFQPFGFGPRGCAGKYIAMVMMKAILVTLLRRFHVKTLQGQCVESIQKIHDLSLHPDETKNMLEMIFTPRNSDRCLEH
The assay is described as follows: Inhibition of Cytochrome P450 19A1.

For assay [6], the target named is T4, Thromboxane-A synthase (Homo sapiens, UniProt P24557).
T4 sequence (P24557 whole entry): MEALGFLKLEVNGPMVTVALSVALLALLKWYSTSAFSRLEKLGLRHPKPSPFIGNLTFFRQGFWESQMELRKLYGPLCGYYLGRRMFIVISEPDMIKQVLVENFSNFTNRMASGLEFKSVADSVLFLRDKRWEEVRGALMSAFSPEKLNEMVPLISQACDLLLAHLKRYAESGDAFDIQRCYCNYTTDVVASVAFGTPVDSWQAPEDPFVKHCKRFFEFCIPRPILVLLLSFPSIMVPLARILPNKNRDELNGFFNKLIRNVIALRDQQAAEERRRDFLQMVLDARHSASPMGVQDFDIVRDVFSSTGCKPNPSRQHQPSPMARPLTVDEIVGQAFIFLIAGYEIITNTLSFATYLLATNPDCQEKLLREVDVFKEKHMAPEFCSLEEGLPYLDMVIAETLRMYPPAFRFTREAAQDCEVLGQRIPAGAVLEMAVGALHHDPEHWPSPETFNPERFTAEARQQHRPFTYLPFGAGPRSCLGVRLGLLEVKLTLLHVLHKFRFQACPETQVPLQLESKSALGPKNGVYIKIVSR
Description: Inhibition of thromboxane synthase P450 TXA2.

Assay [7] has as its target T5, Cholesterol side-chain cleavage enzyme, mitochondrial (Bos taurus, UniProt P00189).
T5 sequence (P00189 whole entry): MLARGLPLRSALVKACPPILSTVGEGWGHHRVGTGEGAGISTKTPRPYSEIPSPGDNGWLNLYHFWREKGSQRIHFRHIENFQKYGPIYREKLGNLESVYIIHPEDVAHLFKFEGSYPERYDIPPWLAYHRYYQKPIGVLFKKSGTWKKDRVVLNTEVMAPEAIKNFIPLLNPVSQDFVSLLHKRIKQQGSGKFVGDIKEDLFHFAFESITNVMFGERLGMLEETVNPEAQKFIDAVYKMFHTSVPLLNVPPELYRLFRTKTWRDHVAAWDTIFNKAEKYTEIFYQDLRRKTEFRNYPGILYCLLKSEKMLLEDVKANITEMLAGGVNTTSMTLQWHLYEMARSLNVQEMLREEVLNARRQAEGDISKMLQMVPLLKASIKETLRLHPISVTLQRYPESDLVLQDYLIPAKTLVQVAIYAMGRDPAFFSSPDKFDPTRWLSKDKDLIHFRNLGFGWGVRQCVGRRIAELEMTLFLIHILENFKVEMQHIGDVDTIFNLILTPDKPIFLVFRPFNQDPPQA
The assay is described as follows: Inhibition of P450 scc.

Assay [8] is filed under the species Rattus norvegicus. The assay is described as follows: Percent reduction in plasma testosterone after 2 hr. The class given is functional. In short, it runs like this:
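Adult male Sprague-Dawley rats, 7–8 per group, received a single intraperitoneal dose of 0.019 mmol/kg in olive oil/benzyl alcohol (95:5). Blood was taken by cardiac puncture under diethyl ether anesthesia at 2 h. Plasma testosterone was measured by RIA with [125I]testosterone, in ng/mL.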

Assay [9] is filed under the species Rattus norvegicus. The assay is described as follows: Percent reduction in plasma testosterone after 6 hr; ne means No effect. The class given is functional, organism-based. Put shortly: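 Adult male Sprague-Dawley rats, 7–8 per group, received a single intraperitoneal dose of 0.019 mmol/kg in olive oil/benzyl alcohol (95:5). Blood was drawn by cardiac puncture under diethyl ether anesthesia at 6 h. Plasma testosterone was quantified by RIA using [125I]testosterone, in ng/mL.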

Assay [10] has as its target T6, 3-oxo-5-alpha-steroid 4-dehydrogenase 2 (Homo sapiens, UniProt P31213).
T6 sequence (P31213 whole entry): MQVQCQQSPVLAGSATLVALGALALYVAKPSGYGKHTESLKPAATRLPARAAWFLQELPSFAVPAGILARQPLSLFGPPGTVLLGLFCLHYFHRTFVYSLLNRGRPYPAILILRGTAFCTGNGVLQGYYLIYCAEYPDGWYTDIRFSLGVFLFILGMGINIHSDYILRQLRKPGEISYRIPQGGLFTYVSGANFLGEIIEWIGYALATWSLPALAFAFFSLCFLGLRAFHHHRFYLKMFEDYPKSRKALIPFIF
The assay is described as follows: Inhibition of Steroid 5-alpha-reductase type 2 isozyme. Put shortly:
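The enzyme source for the type II isozyme was prostate homogenate from patients with benign prostatic hyperplasia (BPH).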

For assay [11], the target named is T1, Steroid 17-alpha-hydroxylase/17,20 lyase. Description: Inhibition of Cytochrome P450 17 from human testicular microsomes at 2.5 uM; n.i. means no inhibition. Put shortly:
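Human testicular microsomes as P450 17 source, with progesterone in large excess (25 µM) as substrate. Inhibitor was tested at 2.5 µM. The 16α- and 17α-hydroxyprogesterone products were quantified by reverse-phase HPLC with UV detection. No lyase products form with the human enzyme. Values are means of at least two experiments.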

In assay [12] the target is T2, Steroid 17-alpha-hydroxylase/17,20 lyase. The assay is described as follows: Inhibition of Cytochrome P450 17 from rat testicular microsomes at 125 uM; n.i. means no inhibition. Put shortly: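 Rat testicular microsomes as P450 17 source, with progesterone substrate at 25 µM. […] Products were quantified by reverse-phase HPLC with UV detection. Values are means of at least two experiments.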

What is called Ki is the equilibrium dissociation constant of an inhibitor or competing ligand from its target. Lower therefore signals a stronger hold on the target. Usually IC50 stands for the concentration at which inhibition is half-maximal. Read a high IC50 as lower potency.

Active and inactive are the calls of the source. The calls are words filed in the database; no cut-off is given here.

On to `C[C@]12CC[C@H]3[C@@H](CC=C4C[C@@H](O)CC[C@@]43C)[C@@H]1CC[C@@H]2[C@H]1CN1`, for which the values for the Ki in assay [1] and in assay [3] were 8 nM and 3 nM, respectively. Further, the IC50 was 210 nM in [2]; 540 nM in assay [4]; greater than 50000 nM in assay [5]; 4000 nM in assay [6]; greater than 25000 nM in assay [7]; 10000 nM in assay [10]. Moreover, in [8], the Reduction was 81%. Moreover, the Reduction result in assay [9] was “inactive”.

With `COC1CC[C@@]2(C)C(=CC[C@H]3[C@@H]4CC[C@@H](C5CO5)[C@@]4(C)CC[C@@H]32)C1` (some centres not stated), the concentration for half-maximal inhibition (IC50) result in assay [11] and in assay [12] was “Not Active” in each case.
